Test results published in PMC5107128 (Pharmacological research, 2016).

Legend:
WM266-4 cells [1] = experiment: Transwell Matrigel invasion assay; assay type: cell-based, human
In short: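 25 × 10^4 WM266-4 cells in suspension were treated with 0.16 or 0.32µM test compound; shMT1-MMP cells got recombinant MMP2 at 25ng/ml. Cells were placed in 8-µm-pore inserts, uncoated or coated with growth-factor-reduced Matrigel, with DMEM plus 5% FBS below. After 24 h, cells on the bottom membrane were fixed in 4% formaldehyde and stained with Coomassie. Stain was extracted in 10% acetic acid and read at […], in triplicate. Invasion % = Matrigel/control insert × 100.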

[2] = cited from earlier work
MT1-MMP = MT1-MMP (Homo sapiens, UniProt P50281); experiment: MT1-MMP activity assay; assay type: cell-based; conditions: WM266-4 cells, 0.32 µM, overnight
In short: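 WM266-4 cells treated overnight with test compound (0.32 µM final). Comparators were a neutralizing antibody (1 μg/ml), recombinant MT1-MMP (0.5 μg/ml) or shMT1-MMP expression. Membranes extracted by three freeze-thaw cycles, sonicated, pelleted (30 min, 13 000 g, 4°C) and resuspended in PBS. Equal protein incubated with fluorogenic substrate Mca-PLGL-Dap(Dnp)-AR-NH2; fluorescence read at Ex/Em […].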

WM266-4 cells [3] = experiment: Scratch migration assay; assay type: cell-based, human
RAC1 = RAC1 activity assay; assay type: cell-based, human; conditions: WM266-4 cells, 0.32 µM, 24 hours
In short: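 Cells at 70% confluency were serum-starved in DMEM with 0.5% serum for 24 h, then serum-free for a further 24 h. They were lysed in the G-LISA kit buffer. Equal protein amounts were added to Rac1-GTP-binding wells, and active RAC1 was read at OD 490 nm.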

MMP2 [4] = experiment: Gelatin zymography of conditioned medium; assay type: cell-based, human; conditions: WM266-4 cells, 0.32 µM
In short: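 WM266-4 cells were treated with 0.32µM test compound or DMSO, and serum-free conditioned medium was collected. Medium was concentrated on a 30K cutoff device, and 10 μg protein was run on 8% SDS-PAGE containing 2 mg/ml gelatin. Gels were washed in 2.5% Triton X-100, then incubated overnight at 37°C in 50 mM Tris-HCl, 5 mM CaCl2, 0.1% Triton X-100, pH 7.8. Gels were Coomassie R250-stained 45 min, then destained.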

other MMPs = conditions: cited from earlier work
WM266-4 cells [5] = experiment: Orthotopic melanoma model: WM266-4 cells intradermally in NOD/SCID mice; assay type: in vivo
In short: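 Male NOD/SCID mice (5–8 weeks) received 2 × 10^6 luciferase-transduced WM266-4 cells intradermally in dorsal flanks (9 control, 18 treated tumors). Dosing began at about 120 mm3 mean tumor volume: 25 mg/Kg once daily subcutaneously, from 7.5 mg/ml in sterile PBS, filter-sterilized. Tumor volume taken as (w2 × l) × 0.52 and normalized to time 0. Primary tumors resected at day 42. Lung bioluminescence checked twice weekly. Lungs/thymi S100-stained at 30 weeks post-surgery.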

melanoma cell lines = experiment: Cell proliferation assay; assay type: cell-based, human
In short: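 Crystal violet growth assay. Melanoma cells were kept in DMEM with 10% FCS, 1% glutamine and 1% penicillin-streptomycin. They were seeded at 16,000/cm2 in triplicate and treated with 0.32 µM test compound or DMSO vehicle. shMT1-MMP WM266-4 cells received recombinant MMP2 at 25ng/ml. At each time point cells were fixed in 10% buffered formalin and stained with crystal violet. Growth is expressed relative to controls.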

[6] = cited from earlier work; remark: listed apart in the source
prostate cancer = conditions: cited from earlier work
MMP2 [7] = target: T1, MMP2 (Homo sapiens, UniProt P08253); conditions: cited from earlier work
T1 sequence (P08253 110-660): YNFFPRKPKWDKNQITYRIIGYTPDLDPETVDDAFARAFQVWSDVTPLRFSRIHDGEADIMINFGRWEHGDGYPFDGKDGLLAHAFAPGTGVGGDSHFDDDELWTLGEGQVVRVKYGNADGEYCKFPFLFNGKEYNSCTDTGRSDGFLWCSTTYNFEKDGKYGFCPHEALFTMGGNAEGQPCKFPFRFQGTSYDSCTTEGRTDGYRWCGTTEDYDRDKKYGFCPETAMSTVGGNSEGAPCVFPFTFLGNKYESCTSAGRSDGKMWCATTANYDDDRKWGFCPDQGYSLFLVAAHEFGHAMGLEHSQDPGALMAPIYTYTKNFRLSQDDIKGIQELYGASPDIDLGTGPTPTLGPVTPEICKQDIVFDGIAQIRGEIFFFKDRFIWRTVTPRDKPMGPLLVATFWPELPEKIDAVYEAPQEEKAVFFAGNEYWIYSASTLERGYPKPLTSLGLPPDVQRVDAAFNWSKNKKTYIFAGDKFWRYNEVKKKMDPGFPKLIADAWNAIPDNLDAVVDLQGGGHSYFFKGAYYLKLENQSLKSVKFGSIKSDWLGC

[8] = WM266-4 cells, recombinant MMP2 25ng/ml

## Nc1ccc(Oc2ccc(S(=O)(=O)CC3CS3)cc2)cc1 (stereo not shown) [ND-322]
WM266-4 cells [1]; 0.16 and 0.32 µM, 24 hours, dose dependent
  invasion capacity of WM266-4 melanoma cells: inhibited significantly
[2]
  tolerability in a model of wound healing: well tolerated
MT1-MMP
  MT1-MMP activity: as effective as antibody neutralization and knockdown
WM266-4 cells [3]; 0.16 and 0.32 µM, dose dependent
  motility (migration) of WM266-4 melanoma cells: inhibited significantly
RAC1
  activity of the small GTPase RAC1: reduce the activity
MMP2 [4]
  MMP2 activation by gelatin zymography: inhibited MMP2 activation
Other MMPs
  inhibition of other MMPs: does not inhibit or poorly inhibits
WM266-4 cells [5]; 25 mg/Kg/day subcutaneously, NOD/SCID mice
  tumor growth compared to controls: reduced tumor growth significantly
WM266-4 cells [5]; 25 mg/Kg/day, NOD/SCID mice
  body weight over time: maintained their weight
  tolerability of treatment: well tolerated
WM266-4 cells [5]; 30 weeks post-surgery, control animals 90%
  mice presenting with tumor cells in the lungs (lung metastasis): 40%
Melanoma cell lines; 0.32 µM
  cell growth of several melanoma cell lines: inhibited cell growth
[6]
  crossing of the blood/brain barrier: cross the blood/brain barrier

## O=S(=O)(CC1CS1)c1ccc(Oc2ccccc2)cc1 (stereo not shown) [SB-3CT, reference compound]
Prostate cancer
  bone metastasis in a xenograft model of prostate cancer: effectively prevent bone metastasis
[6]
  crossing of the blood/brain barrier: cross the blood/brain barrier

## TIMP1: tissue inhibitor of matrix metalloproteinase (TIMP)1
MMP2 [7]
  residence time bound to MMP2: 6.9 min

B1: recombinant active MMP2: recombinant active MMP2 added to cells at 25ng/ml (protein, UniProt P08253 110-660, looked up)
72 kDa type IV collagenase: YNFFPRKPKWDKNQITYRIIGYTPDLDPETVDDAFARAFQVWSDVTPLRFSRIHDGEADIMINFGRWEHGDGYPFDGKDGLLAHAFAPGTGVGGDSHFDDDELWTLGEGQVVRVKYGNADGEYCKFPFLFNGKEYNSCTDTGRSDGFLWCSTTYNFEKDGKYGFCPHEALFTMGGNAEGQPCKFPFRFQGTSYDSCTTEGRTDGYRWCGTTEDYDRDKKYGFCPETAMSTVGGNSEGAPCVFPFTFLGNKYESCTSAGRSDGKMWCATTANYDDDRKWGFCPDQGYSLFLVAAHEFGHAMGLEHSQDPGALMAPIYTYTKNFRLSQDDIKGIQELYGASPDIDLGTGPTPTLGPVTPEICKQDIVFDGIAQIRGEIFFFKDRFIWRTVTPRDKPMGPLLVATFWPELPEKIDAVYEAPQEEKAVFFAGNEYWIYSASTLERGYPKPLTSLGLPPDVQRVDAAFNWSKNKKTYIFAGDKFWRYNEVKKKMDPGFPKLIADAWNAIPDNLDAVVDLQGGGHSYFFKGAYYLKLENQSLKSVKFGSIKSDWLGC
WM266-4 cells [1]; [8]
  rescue of cell invasion in cells expressing shMT1-MMP: rescued
WM266-4 cells [3]; WM266-4 cells, recombinant MMP2 25ng/ml, 24 hours
  rescue of cell motility in cells expressing shMT1-MMP: rescued
Melanoma cell lines; [8]
  rescue of cell growth in cells expressing shMT1-MMP: did not rescue cell growth
